Values after ≈ are worked out from the molar mass of the structure shown. Active and inactive are the calls of the source. The calls are words filed in the database; no cut-off is given here.
How the values were obtained:
Pseudomonas aeruginosa = assay: Antibacterial activity against Pseudomonas aeruginosa ATCC27853 incubated for 24 hrs by CLSI-based broth microdilution method; type: functional
Escherichia coli = assay: Antibacterial activity against Escherichia coli ATCC25922 incubated for 24 hrs by CLSI-based broth microdilution method; type: functional; conditions: ATCC 25922
Staphylococcus aureus [1] = assay: Antibacterial activity against Staphylococcus aureus clinical isolate incubated for 24 hrs by CLSI-based broth microdilution method; type: functional
Staphylococcus aureus [2] = assay: Antibacterial activity against penicillin-resistant Staphylococcus aureus incubated for 24 hrs by CLSI-based broth microdilution method; type: functional
Bacillus pumilus = assay: Antibacterial activity against Bacillus pumilus CMCC63202 incubated for 24 hrs by CLSI-based broth microdilution method; type: functional
Staphylococcus aureus [3] = assay: Antibacterial activity against Staphylococcus aureus ATCC25923 incubated for 24 hrs by CLSI-based broth microdilution method; type: functional
Staphylococcus aureus [4] = assay: Antibacterial activity against methicillin-resistant Staphylococcus aureus ATCC43300 incubated for 24 hrs by CLSI-based broth microdilution method; type: functional
Bacillus subtilis [5] = assay: Antibacterial activity against Bacillus subtilis ATCC9372 incubated for 24 hrs by CLSI-based broth microdilution method; type: functional
Bacillus subtilis [6] = assay: Inhibition of ftsZ in Bacillus subtilis assessed as increase in enzyme polymerization kinetics at 10 ug/ml measured for 30 mins by microtiter plate-based light scattering assay; conditions: dose 10.0 µg/ml
Bacillus subtilis [7] = assay: Inhibition of ftsZ in Bacillus subtilis assessed as increase in enzyme polymerization kinetics at 5 ug/ml measured for 30 mins by microtiter plate-based light scattering assay; conditions: dose 5.0 µg/ml
Procedure, shortened: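 Purified recombinant B. subtilis FtsZ was used. Polymerization was followed as light scattering in microtiter plates, read as time-dependent absorbance at 340 nm at several compound concentrations. Vehicle, CIP and LIN served as controls.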

Staphylococcus aureus [8] = assay: In-vivo antibacterial activity against Staphylococcus aureus infected in KM mouse model assessed as reduction in bacterial load in blood at 10 mg/kg, iv administered thrice daily and measured after 48 hrs; type: functional, organism-based
Procedure, shortened: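 Groups of four KM mice (average 20 g) were infected i.v. with 8.5 × 10⁸ CFU of a clinical S. aureus isolate resistant to CIP and ERY, in 0.15 mL saline. Treatment was 10 mg/kg i.v. three times daily. Vehicle was 2% DMAC, 30% PEG400/PG (1:1) and 5% HPβCD in water; vehicle and LIN arms were included. At 48 h, retro-orbital blood (0.1 mL) was plated on TSA for CFU counts.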

Staphylococcus aureus [9] = assay: Bactericidal activity against Staphylococcus aureus clinical isolate assessed as reduction in number of colony forming units incubated for 24 hrs followed by re-plating and reincubation on tryptic soy agar plate for 24 hrs; type: functional
Staphylococcus aureus [10] = assay: Bactericidal activity against penicillin-resistant Staphylococcus aureus assessed as reduction in number of colony forming units incubated for 24 hrs followed by re-plating and reincubation on tryptic soy agar plate for 24 hrs; type: functional
Staphylococcus aureus [11] = assay: Bactericidal activity against methicillin-resistant Staphylococcus aureus ATCC43300 assessed as reduction in number of colony forming units incubated for 24 hrs followed by re-plating and reincubation on tryptic soy agar plate for 24 hrs; type: functional
Staphylococcus aureus [12] = assay: Bactericidal activity against Staphylococcus aureus ATCC25923 assessed as reduction in number of colony forming units incubated for 24 hrs followed by re-plating and reincubation on tryptic soy agar plate for 24 hrs; type: functional

Row | Compound | MIC (Pseudomonas aeruginosa) [µg/mL] | MIC (Escherichia coli) [µg/mL] | MIC (Staphylococcus aureus [1]) [µg/mL] | MIC (Staphylococcus aureus [2]) [µg/mL] | MIC (Bacillus pumilus) [µg/mL] | MIC (Staphylococcus aureus [3]) [µg/mL] | MIC (Staphylococcus aureus [4]) [µg/mL] | MIC (Bacillus subtilis [5]) [µg/mL] | inhibition (Bacillus subtilis [6]) | FtsZ polymerization increase (active/inactive call) (Bacillus subtilis [7]) | Activity (Staphylococcus aureus [8]) | MBC (Staphylococcus aureus [9]) [µg/mL] | MBC (Staphylococcus aureus [10]) [µg/mL] | MBC (Staphylococcus aureus [11]) [µg/mL] | MBC (Staphylococcus aureus [12]) [µg/mL]
1 | CC(C)(C)c1ccc(C2=NOC(COc3ccc(F)c(C(N)=O)c3F)C2)cc1 (centres undefined) | > 64 | > 64 | 4 (≈ 10.3 µM) | 4 (≈ 10.3 µM) | ≤ 0.125 | 4 (≈ 10.3 µM) | 2 (≈ 5.15 µM) | 0.25 (≈ 0.644 µM) |  |  |  |  |  |  | 
2 | O=C(O)c1cn(C2CC2)c2cc(N3CCNCC3)c(F)cc2c1=O |  |  |  |  |  |  |  |  | inactive |  |  |  |  |  | 
3 | CCCCc1ccc(C2=NO[C@@H](COc3ccc(F)c(C(N)=O)c3F)C2)cc1 | > 64 | > 64 | 2 (≈ 5.15 µM) | 1 (≈ 2.57 µM) | 0.5 (≈ 1.29 µM) | 4 (≈ 10.3 µM) | 2 (≈ 5.15 µM) | 0.25 (≈ 0.644 µM) |  | Active |  |  |  |  | 
4 | CCCCc1ccc(C2=NO[C@H](COc3ccc(F)c(C(N)=O)c3F)C2)cc1 | > 64 | > 64 | ≤ 0.125 | 0.25 (≈ 0.644 µM) | ≤ 0.125 | 0.25 (≈ 0.644 µM) | ≤ 0.125 | ≤ 0.125 |  | Active |  |  |  |  | 
5 | CC[C@H]1OC(=O)[C@H](C)[C@@H](O[C@H]2C[C@@](C)(OC)[C@@H](O)[C@H](C)O2)[C@H](C)[C@@H](O[C@@H]2O[C@H](C)C[C@H](N(C)C)[C@H]2O)[C@](C)(O)C[C@@H](C)C(=O)[C@H](C)[C@@H](O)[C@]1(C)O [ERYTHROMYCIN] | 32 (≈ 43.6 µM) | 16 (≈ 21.8 µM) | > 64 |  | ≤ 0.125 | ≤ 0.125 | > 64 | ≤ 0.125 |  |  |  |  |  |  | 
6 | NC(=O)c1c(F)ccc(OCC2=NOC(c3ccc(Cl)cc3Cl)C2)c1F (centres undefined) | > 64 | > 64 | 16 (≈ 39.9 µM) | 32 (≈ 79.8 µM) | 0.5 (≈ 1.25 µM) | 32 (≈ 79.8 µM) | 16 (≈ 39.9 µM) | 2 (≈ 4.99 µM) |  |  |  |  |  |  | 
7 | CC(=O)NC[C@H]1CN(c2ccc(N3CCOCC3)c(F)c2)C(=O)O1 [LINEZOLID] | > 64 | > 64 | 1 (≈ 2.96 µM) | 1 (≈ 2.96 µM) | 1 (≈ 2.96 µM) |  |  | 0.5 (≈ 1.48 µM) | inactive |  | Active | 64 (≈ 190 µM) | > 64 | > 64 | > 64
8 | NC(=O)c1c(F)ccc(OCC2=NOC(c3ccc(Br)cc3)C2)c1F (centres undefined) | > 64 | > 64 |  | > 64 | 32 (≈ 77.8 µM) | > 64 | 32 (≈ 77.8 µM) | 8 (≈ 19.5 µM) |  |  |  |  |  |  | 
9 | NC(=O)c1c(F)ccc(OCC2CC(c3ccc(C4CCCCC4)cc3)=NO2)c1F (centres undefined) | > 64 | > 64 |  | > 64 | > 64 | > 64 | > 64 | > 64 |  |  |  |  |  |  | 
10 | NC(=O)c1c(F)ccc(OCc2nc3cc(Cl)cnc3s2)c1F | > 64 | > 64 | 1 (≈ 2.81 µM) | 1 (≈ 2.81 µM) | 0.5 (≈ 1.41 µM) | 1 (≈ 2.81 µM) | 1 (≈ 2.81 µM) | 0.5 (≈ 1.41 µM) |  |  |  |  |  |  | 
11 | NC(=O)c1c(F)ccc(OCC2CC(c3cccc(Cl)c3)=NO2)c1F (centres undefined) | > 64 | > 64 |  | 32 (≈ 87.3 µM) | 8 (≈ 21.8 µM) | 16 (≈ 43.6 µM) | 32 (≈ 87.3 µM) | 2 (≈ 5.45 µM) |  |  |  |  |  |  | 
12 | CCCCc1ccc(-c2cc(COc3ccc(F)c(C(N)=O)c3F)on2)cc1 |  |  |  |  |  |  |  |  |  | Active |  |  |  |  | 
13 | NC(=O)c1c(F)ccc(OCC2CC(c3ccccc3)=NO2)c1F (centres undefined) | > 64 | > 64 |  | > 64 | 64 (≈ 193 µM) | > 64 | > 64 | 16 (≈ 48.1 µM) |  |  |  |  |  |  | 
14 | NC(=O)c1c(F)ccc(OCC2=NOC(c3cccc(Cl)c3)C2)c1F (centres undefined) | > 64 | > 64 |  | > 64 | > 64 | > 64 | > 64 | 64 (≈ 175 µM) |  |  |  |  |  |  | 
15 | CC(C)(C)c1ccc(C2CC(COc3ccc(F)c(C(N)=O)c3F)=NO2)cc1 (centres undefined) | > 64 | > 64 |  | 32 (≈ 82.4 µM) | 4 (≈ 10.3 µM) | 64 (≈ 165 µM) | 32 (≈ 82.4 µM) | 2 (≈ 5.15 µM) |  |  |  |  |  |  | 
16 | CCOc1ccc(C2=NOC(COc3ccc(F)c(C(N)=O)c3F)C2)cc1 (centres undefined) | > 64 | > 64 |  | > 64 | 16 (≈ 42.5 µM) | 64 (≈ 170 µM) | 64 (≈ 170 µM) | 4 (≈ 10.6 µM) |  |  |  |  |  |  | 
17 | CC(C)c1ccc(C2CC(COc3ccc(F)c(C(N)=O)c3F)=NO2)cc1 (centres undefined) | > 64 | > 64 |  | > 64 | 8 (≈ 21.4 µM) | 64 (≈ 171 µM) | 64 (≈ 171 µM) | 4 (≈ 10.7 µM) |  |  |  |  |  |  | 
18 | NC(=O)c1c(F)ccc(OCC2=NOC(c3ccc(F)cc3)C2)c1F (centres undefined) | > 64 | > 64 |  | > 64 | 64 (≈ 183 µM) | > 64 | > 64 | 16 (≈ 45.7 µM) |  |  |  |  |  |  | 
19 | NC(=O)c1c(F)ccc(OCC2CC(c3ccc(Cl)cc3)=NO2)c1F (centres undefined) | > 64 | > 64 |  | 32 (≈ 87.3 µM) | 8 (≈ 21.8 µM) | 32 (≈ 87.3 µM) | 32 (≈ 87.3 µM) | 8 (≈ 21.8 µM) |  |  |  |  |  |  | 
20 | COc1cccc(C2=NOC(COc3ccc(F)c(C(N)=O)c3F)C2)c1 (centres undefined) | > 64 | > 64 |  | > 64 | 32 (≈ 88.3 µM) | > 64 | > 64 | 8 (≈ 22.1 µM) |  |  |  |  |  |  | 
21 | NC(=O)c1c(F)ccc(OCC2CC(c3ccco3)=NO2)c1F (centres undefined) | > 64 | > 64 |  | > 64 | > 64 | > 64 | > 64 | 64 (≈ 199 µM) |  |  |  |  |  |  | 
22 | COc1ccc(C2=NOC(COc3ccc(F)c(C(N)=O)c3F)C2)cc1 (centres undefined) | > 64 | > 64 |  | > 64 | 32 (≈ 88.3 µM) | > 64 | > 64 | 8 (≈ 22.1 µM) |  |  |  |  |  |  | 

Reference: ChEMBL document CHEMBL4665863 (Bioorg Med Chem, 2020)
